Bioassay records as filed in PubChem.
A selection: hits, their analogues and other compounds. The true share with any hit is near 5.9%.
Phagocyt inh: inhibitors of macrophage phagocytosis. J774A.1 macrophage IgG-bead phagocytosis, imaging. inhibition, % at 5 µM. hit rate 0.07% among 110,000;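 active = inhibition above the mean of the plate negative controls plus 5 SD, cut at about 13% in these data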;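 also: phagocytic index as fraction of beads internalized from green versus red external bead signal; plate controls were DMSO negative control for no effect and cytochalasin-D positive control for full effect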
hDAT+cocaine: changed human dopamine transporter uptake under cocaine IC80; B-score at 10 µM; LLC-PK1 hDAT cells, [14C]-dopamine uptake with cocaine IC80; actives deviate in either direction; hit rate 1.3% among 110,000; Q01959; AID 449768;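 active = Z score or B-score, a plate-position-corrected score, falls beyond the plate's 99.7% confidence bounds, in either direction; inactive = both scores lie inside the 99.7% bounds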;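 also: scored against the spread of the other compound wells on the same plate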
Measles CPE: protection of cells from measles virus | protection (pct of control), % at 4 µM | hit rate 1.5% among 140,000 | Measles virus-infected cells, CPE protection, absorbance | AID 841; in the data active = protection mostly above about 24%, no sharp cut-off; inactive = mostly below about 26%
Cav3 T inh: human Cav3.2 channel inhibition, primary screen; O95180; Cav3.2-expressing cells, Fluo-4 calcium fluorescence FDSS; hits give low values; B-score at 10 µM; hit rate 4% among 100,000; AID 449739;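 active = single-dose well whose peak fluorescence ratio is a statistical outlier from its plate by either plate-standardised score or position-corrected B-score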
Target sequence (O95180 whole entry, looked up): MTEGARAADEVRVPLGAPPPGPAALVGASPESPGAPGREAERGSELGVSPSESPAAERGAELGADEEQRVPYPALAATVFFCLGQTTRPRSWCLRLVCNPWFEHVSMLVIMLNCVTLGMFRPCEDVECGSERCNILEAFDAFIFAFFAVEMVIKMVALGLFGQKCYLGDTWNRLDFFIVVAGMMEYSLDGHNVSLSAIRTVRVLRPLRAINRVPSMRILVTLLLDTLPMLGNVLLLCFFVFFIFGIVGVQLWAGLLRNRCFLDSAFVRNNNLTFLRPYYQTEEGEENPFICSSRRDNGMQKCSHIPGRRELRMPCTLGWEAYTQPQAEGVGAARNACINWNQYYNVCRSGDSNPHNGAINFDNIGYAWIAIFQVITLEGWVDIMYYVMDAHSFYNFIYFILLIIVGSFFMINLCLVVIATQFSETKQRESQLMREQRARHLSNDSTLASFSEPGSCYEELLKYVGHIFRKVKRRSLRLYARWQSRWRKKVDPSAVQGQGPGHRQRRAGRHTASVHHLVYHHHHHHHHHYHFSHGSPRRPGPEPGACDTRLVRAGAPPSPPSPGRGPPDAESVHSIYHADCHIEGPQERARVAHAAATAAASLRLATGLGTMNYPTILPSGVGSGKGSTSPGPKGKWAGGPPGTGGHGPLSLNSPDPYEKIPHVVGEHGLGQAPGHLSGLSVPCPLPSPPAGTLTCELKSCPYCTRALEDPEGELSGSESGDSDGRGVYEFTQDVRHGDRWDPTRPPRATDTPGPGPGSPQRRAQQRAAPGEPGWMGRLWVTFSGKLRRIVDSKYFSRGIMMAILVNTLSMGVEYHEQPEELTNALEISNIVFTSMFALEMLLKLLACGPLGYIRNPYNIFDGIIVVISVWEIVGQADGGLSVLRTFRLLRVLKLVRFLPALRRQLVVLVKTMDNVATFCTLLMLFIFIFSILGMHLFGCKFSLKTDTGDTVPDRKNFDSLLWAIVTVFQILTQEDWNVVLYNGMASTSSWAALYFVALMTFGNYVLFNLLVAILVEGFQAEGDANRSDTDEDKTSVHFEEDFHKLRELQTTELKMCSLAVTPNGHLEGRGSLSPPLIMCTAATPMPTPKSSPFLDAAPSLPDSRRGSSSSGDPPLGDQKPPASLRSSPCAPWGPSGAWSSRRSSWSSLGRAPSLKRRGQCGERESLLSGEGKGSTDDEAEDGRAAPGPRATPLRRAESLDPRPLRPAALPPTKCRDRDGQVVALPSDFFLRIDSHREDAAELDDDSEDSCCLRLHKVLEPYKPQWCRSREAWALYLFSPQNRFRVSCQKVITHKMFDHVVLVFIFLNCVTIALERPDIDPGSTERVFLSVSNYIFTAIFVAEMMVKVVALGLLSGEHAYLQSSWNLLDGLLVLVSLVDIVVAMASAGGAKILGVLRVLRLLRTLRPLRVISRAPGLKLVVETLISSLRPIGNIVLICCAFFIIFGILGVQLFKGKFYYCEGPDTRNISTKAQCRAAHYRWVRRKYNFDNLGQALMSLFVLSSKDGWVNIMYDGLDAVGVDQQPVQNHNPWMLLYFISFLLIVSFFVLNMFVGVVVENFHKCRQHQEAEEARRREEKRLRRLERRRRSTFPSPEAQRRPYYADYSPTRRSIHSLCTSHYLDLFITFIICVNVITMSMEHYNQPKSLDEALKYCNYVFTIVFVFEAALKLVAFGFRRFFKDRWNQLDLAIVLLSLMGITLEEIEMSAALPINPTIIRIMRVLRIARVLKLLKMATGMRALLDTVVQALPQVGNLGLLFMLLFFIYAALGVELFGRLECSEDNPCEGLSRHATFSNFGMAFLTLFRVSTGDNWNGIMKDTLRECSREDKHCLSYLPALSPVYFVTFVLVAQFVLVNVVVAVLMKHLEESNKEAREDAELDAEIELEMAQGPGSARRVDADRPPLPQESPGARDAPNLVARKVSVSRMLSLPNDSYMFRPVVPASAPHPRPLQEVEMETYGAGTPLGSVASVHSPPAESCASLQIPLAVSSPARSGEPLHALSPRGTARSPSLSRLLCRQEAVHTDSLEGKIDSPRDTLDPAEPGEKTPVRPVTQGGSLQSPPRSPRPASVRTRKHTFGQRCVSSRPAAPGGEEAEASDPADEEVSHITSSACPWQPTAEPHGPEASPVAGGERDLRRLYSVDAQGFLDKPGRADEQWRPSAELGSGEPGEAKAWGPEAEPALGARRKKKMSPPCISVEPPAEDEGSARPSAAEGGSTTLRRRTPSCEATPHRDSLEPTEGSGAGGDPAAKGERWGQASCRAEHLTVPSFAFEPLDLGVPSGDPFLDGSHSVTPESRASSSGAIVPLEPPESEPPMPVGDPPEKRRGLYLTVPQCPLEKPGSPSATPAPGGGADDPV
Pyk2 oligo antag: antagonists of human Pyk2 oligomerization | Q293 cells, Pyk2 FERM NanoBiT luminescence; hits give low values | z-score (the deposit names both 25 µM and 10 µM) | hit rate 0.83% among 99,000 | AID 1347419;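 active = Z-score of -3 or lower, scaled per plate to the spread of control and sample wells; inactive = z-score above -3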;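 also: negative z-score means lost luminescence so less FERM oligomerization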
HIV Rev-RRE inh: inhibitors of HIV-1 Rev-RRE RNA interaction | Rev peptide-RRE RNA binding, FRET | inhibition, % at 8 µM | hit rate 0.79% among 97,000 | AID 704;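 active = inhibition above the screen-wide mean plus 3 SD, cut at about 35% in these data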;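 also: 0% = median DMSO wells and 100% = median Neomycin B control wells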
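Assay system: Rev peptide and RRE RNA, both fluorescently labelled; times: 5 min preincubation and 15 min binding, 25 °C; detection: FRET, ex 480 nm, em 540 and 671 nm; read-out basis: % inhibition from 671/540 nm acceptor-to-donor ratio, scaled between controls; benchmarks: DMSO low control, neomycin B high control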
* marks the source's active call; other numbers are inactive results; . = no result shown; [ ] = dose if it differs, or a comment.

SMILES	Phagocyt inh	hDAT+cocaine	Measles CPE	Cav3 T inh	Pyk2 oligo antag	HIV Rev-RRE inh
CCCOC(=O)c1ccc(NC(=O)CCOc2ccccc2)cc1	0	-0.97	11	-4*	0.13	15
CCOC(=O)N1CCN(/C=C(\C#N)c2nc3ccccc3s2)CC1	0	1.4	10	-1	0.71	53*
CCCCOCCCNc1ncnc2c1[nH]c1ccccc12	-1	-0.29	16	-4.7*	-0.96	9
CSc1c(CC(=O)Nc2ccccc2)n(Cc2ccccc2)c2ccccc12	-12	.	15	.	.	.
CCO[C@H]1OC(C(=O)NCc2ccccc2)=C[C@@H](C(C)(C)C)[C@@H]1CCCO	.	0.65	.	-0.12	.	.
CNC(=O)CN(c1cc(C)ccc1C)S(C)(=O)=O	1	-0.041	4	0.43	1.2	6
O=C(/C=C/c1ccc([N+](=O)[O-])cc1)N1CCN(c2ccccc2F)CC1	-2	.	19	.	.	.
CC(=O)NCCCNc1ccc([N+](=O)[O-])cc1	0	.	6	.	.	.
O=C(O)CCC(=O)Nc1ccc(C(=O)OC2CCCCC2)cc1	-1	-1	2	0.25	0.49	2
Cc1ccc(S(=O)(=O)CCSc2nc(C)cc(C(F)(F)F)c2C#N)cc1	.	-0.21	4	-1.4	-0.59	64*
CCc1nnc(NC(=O)CSc2nnc(C3CCCCC3)n2-c2cccc(Cl)c2)s1	.	-0.36	10	-4.3*	-1.1	8
O=Nc1c(O)n(Cc2cccc(Cl)c2)c2ccccc12	4	-0.7	9	-4.4*	-2	17
CCc1n[nH]c(=S)n1/N=C/c1ccc2c(c1)OCO2	2	0.54	42*	0.7	0.04	5
O=C(O)c1cccc(NC(=S)NC(=O)C(c2ccccc2)c2ccccc2)c1	-4	1.9	21	-0.98	-1.9	3
CC(C)(C)c1cc(N)on1	-3	.	11	.	1.2	.
COc1ccc(/C=N/NC(=O)c2cccc([N+](=O)[O-])c2)cc1OC(=O)c1ccc(C)cc1	.	1.3	19	-5.4*	1	-1
CC(NC(=S)NCCc1ccccc1)C(c1cccs1)N1CCN(Cc2ccccc2)CC1 (stereo not given)	.	-0.97	3	-4.6*	.	.
COc1ccccc1NC(=O)Cn1cnc2sc(C(=O)NCc3ccco3)c(C)c2c1=O	8	1.9*	4	-2.5	1.1	14
COc1ccc(C2NC(=O)c3sc(=S)n(-c4ccccc4)c3N2)cc1 (stereo not given)	-2	-0.51	2	-8.4*	-0.23	6
COc1cc(C2C3C(=O)N(c4ccc(F)cc4)C(=O)C3ON2c2ccccc2)ccc1O (stereo not given)	2	-6.9*	12	0.47	-0.5	3
COc1cccc(C(=O)Nc2nc(-c3ccccc3)c(-c3ccccc3)o2)c1	-10	.	7	.	.	.
Cc1sc2nc(CN(CCc3ccccc3)C(=O)c3ccco3)[nH]c(=O)c2c1C	0	-1.1	.	-0.53	.	.
Cc1cccc(C)c1NC(=O)C(c1ccc(Cl)cc1Cl)N1CCCCC1 (stereo not given)	.	-0.39	4	-5*	-1	12
COC(=O)c1ccc(/C=C(\C#N)c2nc3ccccc3s2)cc1	.	-0.41	8	0.032	0.88	31
COc1cc(/C=N/NC(=O)CN2CCCCC2)ccc1OCc1ccc(Br)cc1	-6	.	12	.	.	.
SMILES	Phagocyt inh	hDAT+cocaine	Measles CPE	Cav3 T inh	Pyk2 oligo antag	HIV Rev-RRE inh
N#C/C(=C/c1ccc(N2CCOCC2)o1)c1nc2ccccc2[nH]1	.	0.32	10	-10*	1.4	136*[fluorescence artefact?]
O=C1CSC(c2cn(-c3ccccc3)nc2-c2ccccc2)N1Cc1ccco1 (stereo not given)	2	-0.049	28	-4.7*	-1.6	8
O=C(NCc1ccccc1)c1ccc(-c2ccccc2F)o1	0	0.066	2	-4.2*	-1.1	7
CCCCn1c(SCC(=O)NCc2ccco2)nc2ccccc2c1=O	0	0.25	7	-2	-1.2	0
CCCCn1c(=NC(=O)c2cccnc2)c(C(=O)OCC)cc2c(=O)n3ccccc3nc21	-1	0.7	6	1.5	-0.74	10
CC(/C=C1\SC(=O)N(CC(=O)Nc2ccc(O)cc2)C1=O)=C\c1ccccc1	.	.	30	.	-1.2	.
Cc1ccc(S(=O)(=O)NNC(=O)NC23CC4CC(CC(C4)C2)C3)cc1	-4	.	8	.	.	.
CCCn1c(NCc2cc(OC)ccc2OC)nc2ccccc21	-1	1.2	3	-4.8*	-1.4	6
CCOC(=O)c1c(C)oc2c(CC(=O)c3ccccc3)c(Cl)c(O)c(O)c12	-8	.	34	.	-0.92	.
COc1ccc(NC(=O)CSc2nnc(Cc3cccn3C)n2-c2ccc(F)cc2)cc1OC	1	0.95	11	-1.7	.	-1
CCOC(=O)c1c(CN2CCN(C)CC2)oc2ccc(OC)cc12	-2	0.46	37	0.82	-0.57	-6
Cc1ccc2c(c1)N(CCC(=O)NCCCOC(C)C)C(=O)C(C)O2 (stereo not given)	.	1.3	4	0.75	-1.1	2
CCN(CC)S(=O)(=O)c1cccc(-c2nnc(SCCCC(=O)c3ccc(F)cc3)o2)c1	0	1.6	14	-4.7*	0.04	5
Cc1ccc(C)c(S(=O)(=O)NCc2ccc(C(=O)N3CCC(Cc4ccccc4)CC3)cc2)c1	0	3.5*	4	-3.9*	-1.1	0
Cc1ccc2nc(SCC(=O)N3c4ccccc4CC3C)c(C)cc2c1 (stereo not given)	0	-0.78	7	-2	-0.98	17
Fc1ccc(OCc2nnc(SCCN3CCOCC3)o2)cc1	.	0.78	6	0.54	-0.08	-2
Cn1c(Cn2nnc(-c3ccccc3)n2)nnc1SCc1ccccc1Cl	1	0.85	8	-2.5	-0.72	13
CCOC(=O)c1c(NC(=O)CCN2CCOCC2)sc2c1CC(C)(C)OC2	1	2.8*	3	0.29	0.51	.
CC(NC(=O)CN1CCCC1)C12CC3CC(CC(C3)C1)C2 (stereo not given)	.	-5.6*	3	0.82	1.1	1
O=C(C[n+]1cnn(CC(=O)c2ccc(Cl)cc2Cl)c1)c1ccc([N+](=O)[O-])cc1	-4	.	12	.	.	.
CCC/C=C(\CCC)C(NC(=O)c1ccc(C(F)(F)F)cc1)c1ccccc1 (stereo not given)	.	-1.1	.	-1.6	.	.
Cc1cc(C)c(S(=O)(=O)N2CCCCC2)c(C)c1N(C)S(=O)(=O)c1ccccc1	.	0.19	4	-4.3*	-2	13
C[C@@H]1NC(=O)c2cc([N+](=O)[O-])cc(I)c2OCC[C@@H](C(N)=O)NC(=O)[C@H](CCC(=O)O)NC1=O	.	-0.96	7	-0.21	.	.
N#C/C(=C(/O)c1ccco1)c1nc2ccccc2s1	-3	-0.9	13	-2.7	-1	4
CCOc1ccc(C(=O)NC(=S)N(Cc2ccccc2)Cc2ccccc2)cc1	.	-0.15	17	-4.6*	-0.52	-8
O=S1(=O)C[C@H]2NC(=S)N(c3ccccc3)[C@H]2C1	-12	.	12	.	.	.
